Bioassay records deposited in PubChem by Broad Institute.
T cruzi repl: T. cruzi replication inhibition; T. cruzi beta-gal in NIH3T3, luminescence, 90 h; inhibition, % (concentration not given with the values); 1.4% of 300,000 active; AID 1885;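 active means mean inhibition across valid replicates above about 55%, limit read from the data; inconclusive means mean below that limit but half or more replicates reach it; inactive means mean below it, under half of replicates reach it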;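 further: signal also drops with host cell toxicity which is not excluded here; 0% = plate median of DMSO wells and 100% = zero luminescence signal; higher percent means less beta-gal luminescence so fewer parasites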
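Test system: β-gal T. cruzi (Tulahuen C4) inside NIH/3T3 cells / Quantity: 5,000 cells/well / Measured by: luminescence from GalScreen with 0.05% NP40, read after 60 min / Medium: DMEM plus 2% FBS / Measure: parasite load inhibition, % / Reagent: Tulahuen C4 trypomastigotes, 5000/well / Schedule: co-culture of at least 90 h after 3 h attachment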
Calb FLC: affects C. albicans growth with fluconazole | 0.57% of 300,000 active | C. albicans CaCi-2 + fluconazole, Alamar Blue growth, 48 h | growth inhibition, % (test concentration not listed) | AID 1979;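 active means growth inhibition above about 58% in most replicates, limit read from the data, passing the limit was not always enough; inconclusive means exactly half the replicates above a set limit; inactive means most replicates below a set limit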;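 further: all wells also contain fluconazole at 8 µg/ml as a sub-toxic cotreatment; 0% = median of DMSO wells and 100% = median of geldanamycin control wells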
HIF activator: HIF pathway transcriptional activation. U2OS HRE-luciferase reporter, luminescence; normalized: DMSO 0%, desferrioxamine 100%. activation, % at 7.5 µM (by protocol). 0.32% of 300,000 active;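 active means mean activation of at least 10% of the iron chelator positive control signal, with at least half of replicates also reaching 10%; inconclusive means mean and replicate majority disagree about reaching 10%; inactive means mean and most replicates under 10%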
HSF1 inhib: HSF1 inhibition. 0.77% of 300,000 active. activity change, negative = inhibition, % at 7.5 µM (by protocol). NIH3T3-HGL HSE-luciferase, MG132-induced, luminescence 8 h; stronger effect = lower value;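 active means more than half of replicate wells show activity change below -50%, luminescence cut by over half; inconclusive means some wells, but at most half, below -50%; inactive means no replicate well below -50%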;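 further: luciferase reports HSF-1 transcriptional activity via heat shock element; 0% = median of DMSO wells and -100% = zero luminescence signal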
HSF1 activator: increases HSF-1 driven luciferase reporter signal; 1.7% of 300,000 active; NIH3T3-HGL HSF-1 luciferase reporter, MG132, 8 h; 100% = twice DMSO control signal; activation, % at 9 µM;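 active means mean replicate activation of at least 50% with a set share of replicates each reaching 50%; inconclusive means only one of those two conditions met; inactive means mean below 50% and too few replicates reaching it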;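 further: 0% = median of the neutral control wells and 100% = twice that signal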
Active calls of the source: *; ? = inconclusive; . = no result given. An excerpt weighted towards active compounds, which were near 4.4% of everything screened.

SMILES | T cruzi repl | Calb FLC | HIF activator | HSF1 inhib | HSF1 activator
Cc1ccc(CSCCNS(=O)(=O)c2ccc([N+](=O)[O-])cc2)cc1 | 68.2* | 6.6 | -0.5 | -2.3 | -3.9
COc1ccc(CCn2ccc(O)c(Cc3c(F)cccc3Cl)c2=O)cc1OC | 1.3 | 23.8 | -0.1 | 7.0 | 9.2
CCc1nnc(NC(=O)CSc2nnc(C)c(=O)n2N)s1 | -3.9 | -1.5 | -0.1 | -1.1 | -1.1
O=C(CCN1CCOCC1)NNC(=O)Nc1cccc(C(F)(F)F)c1 | -2.8 | -2.6 | -0.3 | -1.2 | -15.9
COc1cccc(CNc2ccc(F)c(Cl)c2)c1O | -8.6 | 2.6 | 4.7 | 61.1 | 75.4*
Cc1ccc(S(=O)(=O)c2nc(-c3ccccc3F)oc2N2CC(C)OC(C)C2)cc1 (stereo unspecified) | 24.8 | 8.2 | -0.5 | 0.1 | 3.0
CCOC(=O)c1cnc2ccccc2c1Nc1ccc2c(c1)OCCO2 | 4.2 | 5.0 | -2.0 | -60.8* | -63.8
COc1cccc(CCNC(=O)C2CCC(=O)N(C3CC3)C2)c1OC (stereo unspecified) | -9.1 | -7.4 | -0.3 | 20.7 | 59.2*
CCN(CC(=O)Nc1ccc(NC(C)=O)cc1)Cc1c(O)ccc2cc(Br)ccc12 | 18.2 | 21.2 | 1.5 | 100.9 | 127.1*
CCCCCC(=O)Oc1cccc(N2C(=O)C3CCCCC3C2=O)c1 (stereo unspecified) | -6.2 | -23.3 | 0.1 | -0.8 | 10.2
COC(=O)c1ccc(C2Nc3cccc4cccc(c34)N2)cc1 | 66.6* | -2.4 | -0.1 | 14.8 | 27.9
COc1ccc(N2CCN(c3nc(Cl)nc(Nc4ccc(F)cc4)n3)CC2)cc1 | 18.4 | 6.9 | -0.1 | -0.8 | -9.6
CN(C)/C=C1\C(=O)N(c2ccc([N+](=O)[O-])cc2)N=C1c1ccccc1 | 6.1 | 3.1 | 2.0 | 28.3 | 22.3
CCN(CC)CCOc1ccccc1C(C)=O | -4.9 | 7.7 | 0.1 | -2.7 | 1.8
O=S(=O)(Nc1c(O)ccc2ccccc12)c1cccc2ccccc12 | 3.0 | -1.7 | 0.5 | -89.8* | -91.8
O=C(Nc1ccc(Nc2ccccc2)cc1)c1ccccc1 | 15.9 | -8.0 | 1.7 | 15.2 | 32.4
CC(/C=N/NC(=O)COc1ccccc1C)=N\NC(=O)COc1ccccc1C | -1.4 | . | -0.1 | -4.2 | -28.1
Cc1ccc(OCC(=O)NC(=S)Nc2ccc3c4c(cccc24)CC3)cc1 | 3.2 | -5.3 | -0.1 | -11.1 | 15.8
Cc1cc(/C=N/NC(N)=S)c(C)n1-c1cccc(Cl)c1 | 73.3* | 104.0* | 0.0 | -3.1 | -0.5
CSCCC(=O)N(C)CC1CCCN(CCc2cccc(C(F)(F)F)c2)C1 (stereo unspecified) | 55.4* | -5.9 | -1.0 | -1.0 | 28.7
O=C(Cc1cccs1)N/N=C/C(Br)=C/c1ccccc1 | -4.4 | -4.1 | 5.0 | 85.1 | 105.7*
CC(C)NS(=O)(=O)c1ccc(OCC(=O)Nc2cccc(F)c2)cc1 | -4.4 | -2.1 | 0.4 | -3.3 | -1.9
Cc1nnsc1C(=O)N/N=C/c1ccccc1 | -12.7 | 0.8 | 0.0 | 6.3 | 14.7
Cc1ccc(S(=O)(=O)NC(=O)Nc2ccc(C)cn2)cc1 | -16.4 | 1.1 | -32.7 | 25.1 | 68.6*
O=C(CCCn1c(=S)[nH]c2cc3c(cc2c1=O)OCO3)NCc1ccco1 | -20.5 | -33.4 | -0.6 | 4.6 | 54.8*
SMILES | T cruzi repl | Calb FLC | HIF activator | HSF1 inhib | HSF1 activator
CCN1CCN(c2cc(C)c3cc(NC(=S)N4CC(C)CC(C)C4)ccc3n2)CC1 (stereo unspecified) | 38.3 | 3.7 | 0.2 | -47.2 | -46.9
CCC1Oc2ccccc2N(CC(=O)Nc2ccccc2OC)C1=O (stereo unspecified) | -20.0 | 31.5 | 224.9* | -4.9 | 14.5
Cc1nn(C)c(C(=O)N2CCN(C(=O)c3ccco3)CC2)c1Br | -19.6 | 12.6 | -0.8 | -10.1 | -14.3
C(=N\Nc1ccccn1)/c1ccc2c(c1)OCCO2 | 6.9 | -30.4 | 1.2 | 26.5 | 60.9*
CCOc1cccc(-c2cc(-c3n[nH]c(=S)n3CC)c3ccccc3n2)c1 | 22.5 | 68.6* | 0.5 | 1.9 | 20.3
Cc1cccc(-n2ncc3c(Nc4ccc(F)cc4)ncnc32)c1 | 5.9 | -10.8 | 4.8 | 31.3 | 51.3*
